Source: PubChem BioAssay (several laboratories)
PfM18AAP inh – PfM18AAP enzyme inhibition | hit rate 1.2% among 290,000 | inhibition, % at 7.35 µM | recombinant PfM18AAP, H-Glu-NHMec fluorogenic cleavage;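 active = inhibition above the campaign mean inhibition over all tested compounds plus 3 SD, cut at about 28% in these data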;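 also: 0% = plate median of test compound wells and 100% = 2 mM ZnCl2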
FAS TE block – inhibitors of human fatty acid synthase thioesterase domain | P49327 | recombinant FAS-TE, OMFH fluorogenic substrate, fluorescence endpoint | inhibition, % at 15 µM | hit rate 0.67% among 360,000;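 active = compounds whose normalised, plate-corrected inhibition of enzyme fluorescence in the single-dose primary screen is 50% or more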;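 also: 0% = DMSO with enzyme and 100% = substrate without enzyme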
UCH37 inh – human UCH37 deubiquitinating enzyme inhibition. inhibition, % (no concentration beside the values). Q9Y5K5. purified proteasome/UCH37, Ub-AMC cleavage fluorescence. hit rate 0.33% among 330,000;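 active = mean inhibition over replicate wells above about 20%, limit read from the data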;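 also: 0% = compound-free wells with enzyme and 100% = wells lacking proteasome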
Target sequence (Q9Y5K5 whole entry, looked up): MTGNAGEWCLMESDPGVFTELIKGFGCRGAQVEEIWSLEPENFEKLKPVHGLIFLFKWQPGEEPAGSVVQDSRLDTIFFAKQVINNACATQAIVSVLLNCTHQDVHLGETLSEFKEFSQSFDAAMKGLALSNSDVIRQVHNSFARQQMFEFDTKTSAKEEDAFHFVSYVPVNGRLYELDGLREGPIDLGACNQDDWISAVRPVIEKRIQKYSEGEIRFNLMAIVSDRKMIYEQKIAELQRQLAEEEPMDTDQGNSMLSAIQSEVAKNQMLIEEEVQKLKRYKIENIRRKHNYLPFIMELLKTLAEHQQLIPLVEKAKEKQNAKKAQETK
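System: Proteasome-associated human UCH37 deubiquitinase; Input: 0.15 nM proteasome in added enzyme buffer; Also added: Ub-AMC substrate from 1 µM stock; Incubation: 30 min compound-proteasome preincubation then 25 min substrate reaction, room temperature; Detection: fluorescence, ex 355 nm, em 460 nm; Read-out: % inhibition of Ub-AMC cleavage fluorescence; Benchmarks: no-proteasome and no-compound wells.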
HDAC3 inh – human HDAC3 inhibition; inhibition, % at 8.3 µM; hit rate 0.15% among 320,000; AID 2718; O15379; recombinant HDAC3, fluorogenic peptide/trypsin coupled, fluorescence; in the data active = inhibition above about 26%, passing the limit was not always enough
Rtt109 Vps75 – C. albicans Rtt109 histone acetyltransferase inhibition; purified Rtt109/Vps75, ThioGlo CoA-SH fluorescence, 4 h; inhibition, % at 34.9 µM; hit rate 0.16% among 330,000;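 active = inhibition of at least 50% in every replicate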
Target sequence (Q5AAJ8 whole entry, looked up): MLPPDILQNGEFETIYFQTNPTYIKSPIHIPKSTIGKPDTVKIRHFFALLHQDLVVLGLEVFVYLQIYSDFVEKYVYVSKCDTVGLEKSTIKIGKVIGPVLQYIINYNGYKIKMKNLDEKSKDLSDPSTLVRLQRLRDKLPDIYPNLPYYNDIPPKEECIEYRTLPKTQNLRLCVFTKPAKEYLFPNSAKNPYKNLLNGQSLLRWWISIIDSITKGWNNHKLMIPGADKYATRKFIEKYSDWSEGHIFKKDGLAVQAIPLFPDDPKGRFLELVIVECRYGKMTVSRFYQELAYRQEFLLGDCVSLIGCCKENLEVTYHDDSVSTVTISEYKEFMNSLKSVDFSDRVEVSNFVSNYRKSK
ALR H2O2 inh – blocks human ALR sulfhydryl oxidase activity | P55789 | purified ALR, DTT oxidation, H2O2 HRP-luminol luminescence | inhibition, % (no concentration beside the values) | hit rate 3.8% among 290,000;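 active = mean replicate inhibition above about 79%, with every replicate also reaching it, limit read from the data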
The depositor's hits bear a star. Shown are actives, neighbours in structure and some others; about 4.6% of the full set was active somewhere.

Results for COc1ccc(C(CC2(O)C(=O)Nc3ccccc32)=NO)cc1 (centres undefined) ?
UCH37 inh: 2.8

What do the screens show for `CC1=C(C(=O)OC(C)C)C2(O)C(=O)c3ccccc3C2(O)N1` (centres undefined)?
PfM18AAP inh: -6.5; FAS TE block: -10.2; UCH37 inh: 13.7; HDAC3 inh: 4.2; Rtt109 Vps75: 0.6; ALR H2O2 inh: -12.6

What do the screens show for `Cc1oc(N=Cc2ccccc2)c(C#N)c1C`?
UCH37 inh: 1.9

Results for Cc1ccc2c(=O)cc(C(=O)Nc3ccc(S(=O)(=O)Nc4onc(C)c4C)cc3)oc2c1 ?
PfM18AAP inh: 1.2; FAS TE block: -2.4; UCH37 inh: 9.3; Rtt109 Vps75: 4.1; ALR H2O2 inh: 96.9*

How did Cc1ccc(C(=O)CSc2ncnc3ccccc23)o1 do in these assays?
PfM18AAP inh: 10.2; FAS TE block: -4.0; UCH37 inh: 3.0; HDAC3 inh: -0.7; Rtt109 Vps75: 2.2; ALR H2O2 inh: 98.7*

What do the screens show for `Oc1ccc(CCc2n[nH]c(=S)n2-c2ccc(F)cc2)cc1`?
PfM18AAP inh: 28.5*; FAS TE block: 2.4; UCH37 inh: -0.3; HDAC3 inh: 7.2; Rtt109 Vps75: 6.8; ALR H2O2 inh: 80.5*

How did CCOc1cc(/C=N/NC(=O)Nc2ccccc2)ccc1O do in these assays?
PfM18AAP inh: 0.7; FAS TE block: -1.4; HDAC3 inh: 1.8; Rtt109 Vps75: 1.7; ALR H2O2 inh: 99.5*

What do the screens show for `COc1ccc(NC(=O)CSc2nncs2)cc1S(N)(=O)=O`?
PfM18AAP inh: -5.5; FAS TE block: -5.4; UCH37 inh: 1.1; HDAC3 inh: -0.3; Rtt109 Vps75: -2.1; ALR H2O2 inh: -2.8

Results for COC(=O)CCS(=O)(=O)c1cc(Cl)ccc1Cl ?
PfM18AAP inh: 0.0; FAS TE block: -4.8; UCH37 inh: 1.1; HDAC3 inh: -4.2; ALR H2O2 inh: 95.4*

What do the screens show for `O=C(OCC(=O)N1CCOCC1)c1cc2ccccc2oc1=O`?
FAS TE block: -11.4; UCH37 inh: -33.2; HDAC3 inh: -1.5; Rtt109 Vps75: -5.0; ALR H2O2 inh: 0.3

What do the screens show for `O=C(CSc1nccn1-c1ncc(C(F)(F)F)cc1Cl)c1ccc(Cl)cc1`?
PfM18AAP inh: -0.1; FAS TE block: 14.0; UCH37 inh: 30.9*; HDAC3 inh: -0.3; Rtt109 Vps75: 3.8; ALR H2O2 inh: 9.4

How did NS(=O)(=O)c1ccc(NN=Cc2ccc[nH]2)c([N+](=O)[O-])c1 do in these assays?
UCH37 inh: 12.8

Results for COc1ccc(N2CCN(C(=O)c3ccc(CS(=O)Cc4ccc(Cl)cc4)o3)CC2)cc1 (centres undefined) ?
PfM18AAP inh: 7.3; FAS TE block: 0.6; UCH37 inh: 1.8; HDAC3 inh: 6.0; Rtt109 Vps75: 4.1; ALR H2O2 inh: -0.7

How did CC(C(=O)Nc1ccc(C(=O)O)c(O)c1)N1C(=O)/C(=C\c2ccco2)SC1=S (centres undefined) do in these assays?
PfM18AAP inh: 28.1*; FAS TE block: 1.0; UCH37 inh: 19.2; HDAC3 inh: inconclusive; Rtt109 Vps75: 11.5; ALR H2O2 inh: 18.5

Results for O=C(N/N=C/c1c(O)ccc2ccccc12)c1cccnc1 ?
PfM18AAP inh: 30.8*; FAS TE block: 8.8; HDAC3 inh: 0.3; Rtt109 Vps75: 1.9; ALR H2O2 inh: 17.5

How did N#CC1=C2SCN(Cc3ccco3)CN2C(=O)CC1c1c(F)cccc1Cl (centres undefined) do in these assays?
PfM18AAP inh: 18.9; FAS TE block: -2.2; UCH37 inh: 3.8; HDAC3 inh: inconclusive; Rtt109 Vps75: -1.2; ALR H2O2 inh: -34.4

How did C=CCC[C@H](Cc1ccc(F)cc1)C(=O)OC[C@@H](Cc1c[nH]c2ccccc12)NC(=O)[C@H](CC=C)CC(=O)N(CCO)Cc1ccccc1 do in these assays?
FAS TE block: 20.2; HDAC3 inh: -0.6; Rtt109 Vps75: -1.8; ALR H2O2 inh: 2.9

What do the screens show for `NC(=S)N=Nc1ccc(NN=C(N)N)cc1`?
PfM18AAP inh: 66.6*; FAS TE block: 1.0; UCH37 inh: 7.1; HDAC3 inh: 0.8; Rtt109 Vps75: inconclusive; ALR H2O2 inh: 98.5*

What do the screens show for `Cc1nc2ccc(NC(=O)c3ccccc3)cc2s1`?
PfM18AAP inh: -2.5; FAS TE block: 15.7; UCH37 inh: 0.2; HDAC3 inh: 0.1; ALR H2O2 inh: 1.0

What do the screens show for `Cc1nnc2sc(SCC(=O)Nc3nccs3)nn2c1=O`?
PfM18AAP inh: 16.5; FAS TE block: -5.7; HDAC3 inh: 16.3; Rtt109 Vps75: -18.8; ALR H2O2 inh: 98.7*

Results for CN1CCc2c(sc3nc(SCC(=O)N4CCOCC4)n(-c4ccc(Cl)cc4)c(=O)c23)C1 ?
PfM18AAP inh: 20.1; FAS TE block: -4.1; UCH37 inh: -187.4; HDAC3 inh: -5.1; Rtt109 Vps75: -157.0; ALR H2O2 inh: 98.2*

What do the screens show for `O=C(CCCC(=O)c1ccccc1)Nc1ccc(O)cc1`?
PfM18AAP inh: 3.9; FAS TE block: -4.7; UCH37 inh: 0.5; HDAC3 inh: 4.1; Rtt109 Vps75: 14.7; ALR H2O2 inh: 88.4*

How did COc1cccc(C=NNC(=O)c2cccc([N+](=O)[O-])c2)c1OS(=O)(=O)c1ccccc1 do in these assays?
UCH37 inh: 1.0

How did Cc1ccc(S(=O)(=O)Nc2nc(C)c(NC(=O)OCCCl)s2)cc1 do in these assays?
PfM18AAP inh: 3.0; FAS TE block: -4.2; UCH37 inh: 1.1; HDAC3 inh: -7.0; Rtt109 Vps75: 2.0; ALR H2O2 inh: 98.3*

Results for Cc1cc(F)ccc1NCc1ccccc1[N+](=O)[O-] ?
PfM18AAP inh: 2.0; FAS TE block: 20.8; UCH37 inh: -3.0; HDAC3 inh: 7.3; Rtt109 Vps75: -11.0; ALR H2O2 inh: 98.7*

How did CCSC1=NCCN1C(=O)c1c(-c2ccccc2Cl)noc1C do in these assays?
PfM18AAP inh: -4.7; FAS TE block: -1.1; UCH37 inh: 1.4; HDAC3 inh: -2.2; Rtt109 Vps75: -1.8; ALR H2O2 inh: -0.5

Results for COc1cc(/C=N/n2c(C3CCCCC3)n[nH]c2=S)cc(Br)c1O ?
PfM18AAP inh: 20.3; FAS TE block: -1.2; HDAC3 inh: -1.6; Rtt109 Vps75: 3.0; ALR H2O2 inh: 83.5*

What do the screens show for `CCOc1ccc(NC(=O)CSc2nncc(=O)n2N)cc1`?
PfM18AAP inh: 0.1; FAS TE block: -10.9; UCH37 inh: 9.3; HDAC3 inh: -1.9; Rtt109 Vps75: 18.8; ALR H2O2 inh: 95.7*

What do the screens show for `Cc1nn(Cc2ccc(Cl)cc2)c(C)c1N`?
PfM18AAP inh: 0.1; FAS TE block: -3.3; UCH37 inh: 2.3; HDAC3 inh: 3.9; Rtt109 Vps75: 4.4; ALR H2O2 inh: 93.8*

What do the screens show for `Cc1cc(-c2ccccc2)nc(NN=Cc2ccc(O)cc2O)n1`?
UCH37 inh: -2.5

How did Cc1c(C(=O)c2ccc(Cl)c(Cl)c2)cnc2cc3c(cc12)OCO3 do in these assays?
PfM18AAP inh: -0.1; FAS TE block: 20.6; UCH37 inh: 1.4; HDAC3 inh: 2.1; Rtt109 Vps75: -16.2

Results for COc1cc(SSc2cc(OC)cc([N+](=O)[O-])c2N)c(N)c([N+](=O)[O-])c1 ?
PfM18AAP inh: 30.8*; FAS TE block: -0.5; UCH37 inh: 14.5; Rtt109 Vps75: -5.1; ALR H2O2 inh: -217.3
